Reference: ChEMBL document CHEMBL4316659, “Selective Antiproliferative Withanolides from Species in the Genera Eriolarynx and Deprea” (J Nat Prod, 2019)

Key:
[1] = system: A549; experiment: Antiproliferative activity against human A549 cells incubated for 48 hrs by SRB assay; format: functional; details: A549, 48 h
Procedure, shortened: (§1)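 Cells kept in RPMI 1640 with 5% FBS and 2 mM L-glutamine at 37 °C under 5% CO2. Seeded at 2500 (A549, HBL-100, HeLa, SW1573) or 5000 (T-47D, WiDr, BJ-hTERT) cells/well and left 24 h. Compounds added as serial dilutions (0.01−100 μM) for 48 h. SRB staining read at 530 and 620 nm. GI50 calculated by NCI formulas. Mean of at least two independent experiments ± SD.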

[2] = system: HBL-100; experiment: Antiproliferative activity against human HBL100 cells incubated for 48 hrs by SRB assay; format: functional; details: HBL-100, 48 h; procedure, shortened: as §1
[3] = system: HeLa; experiment: Antiproliferative activity against human HeLa cells incubated for 48 hrs by SRB assay; format: functional; procedure, shortened: as §1
[4] = system: SW1573; experiment: Antiproliferative activity against human SW1573 cells incubated for 48 hrs by SRB assay; format: functional; details: SW1573, 48 h; procedure, shortened: as §1
[5] = system: T47D; experiment: Antiproliferative activity against human T47D cells incubated for 48 hrs by SRB assay; format: functional; procedure, shortened: as §1
[6] = system: WiDr; experiment: Antiproliferative activity against human WiDr cells incubated for 48 hrs by SRB assay; format: functional; procedure, shortened: as §1
[7] = Antiproliferative activity against human hTERT-BJ cells incubated for 48 hrs by SRB assay; format: cell-based; procedure, shortened: as §1
[8] = Ratio of GI50 for antiproliferative activity against human hTERT-BJ cells incubated for 48 hrs by SRB assay to GI50 for antiproliferative activity against human A549 cells incubated for 48 hrs by SRB assay
Procedure, shortened: (§2)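 Selectivity is GI50 in the nontumor BJ-hTERT fibroblasts divided by GI50 in each tumor line. All values come from the same 48 h SRB assay, with 0.01−100 μM serial dilutions.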

[9] = Ratio of GI50 for antiproliferative activity against human hTERT-BJ cells incubated for 48 hrs by SRB assay to GI50 for antiproliferative activity against human HBL100 cells incubated for 48 hrs by SRB assay; procedure, shortened: as §2
[10] = Ratio of GI50 for antiproliferative activity against human hTERT-BJ cells incubated for 48 hrs by SRB assay to GI50 for antiproliferative activity against human HeLa cells incubated for 48 hrs by SRB assay; format: toxicity, cell-based; details: hTERT-BJ cells versus HeLa cells, read-out: RatioGI50; procedure, shortened: as §2
[11] = Ratio of GI50 for antiproliferative activity against human hTERT-BJ cells incubated for 48 hrs by SRB assay to GI50 for antiproliferative activity against human SW1573 cells incubated for 48 hrs by SRB assay; format: toxicity, cell-based; details: hTERT-BJ cells versus SW1573 cells, read-out: RatioGI50; procedure, shortened: as §2
[12] = Ratio of GI50 for antiproliferative activity against human hTERT-BJ cells incubated for 48 hrs by SRB assay to GI50 for antiproliferative activity against human T47D cells incubated for 48 hrs by SRB assay; format: toxicity, cell-based; details: hTERT-BJ cells versus T47D cells, read-out: RatioGI50; procedure, shortened: as §2
[13] = Ratio of GI50 for antiproliferative activity against human hTERT-BJ cells incubated for 48 hrs by SRB assay to GI50 for antiproliferative activity against human WiDr cells incubated for 48 hrs by SRB assay; format: toxicity, cell-based; details: hTERT-BJ cells versus WiDr cells, read-out: RatioGI50; procedure, shortened: as §2
[14] = system: SW1573; experiment: Antiproliferative activity against human SW1573 cells incubated for 48 hrs in absence of P-gp and CYP3A4/5 inhibitor verapamil by SRB assay; format: functional; details: SW1573, 48 h
Procedure, shortened: (§3)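 Wild-type SW1573 (2500 cells/well) and P-gp-overexpressing SW1573/Pgp (5000 cells/well) in RPMI 1640 with 5% FBS. Seeded 24 h, then exposed 48 h to serial dilutions (0.01−100 μM) with or without 10 μM verapamil (final) in the medium. Paclitaxel and vinblastine were reference drugs. SRB read at 530/620 nm. GI50 by NCI formulas, mean of at least two independent experiments ± SD.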

[15] = system: SW1573; experiment: Antiproliferative activity against human SW1573 cells over-expressing P-gp incubated for 48 hrs in absence of P-gp and CYP3A4/5 inhibitor verapamil by SRB assay; format: functional; details: SW1573, 48 h; procedure, shortened: as §3
[16] = system: SW1573; experiment: (§4) Resistance factor, ratio of GI50 for Antiproliferative activity against human SW1573 cells over-expressing P-gp incubated for 48 hrs in absence of P-gp and CYP3A4/5 inhibitor verapamil by SRB assay to GI50 for antiproliferative activity against human SW1573 cells incubated for 48 hrs in absence of P-gp and CYP3A4/5 inhibitor verapamil by SRB assay; format: functional
Procedure, shortened: (§5)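 Resistance factor is GI50 in SW1573/Pgp divided by GI50 in wild-type SW1573. Both come from 48 h SRB assays, run with 10 μM verapamil (final) or without it.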

[17] = system: SW1573; experiment: Antiproliferative activity against human SW1573 cells incubated for 48 hrs in presence of P-gp and CYP3A4/5 inhibitor verapamil by SRB assay; format: functional; details: SW1573, 48 h; procedure, shortened: as §3
[18] = system: SW1573; experiment: Antiproliferative activity against human SW1573 cells over-expressing P-gp incubated for 48 hrs in presence of P-gp and CYP3A4/5 inhibitor verapamil by SRB assay; format: functional; details: SW1573, 48 h; procedure, shortened: as §3
[19] = system: SW1573; experiment: as §4, with “presence” for “absence”; format: functional; procedure, shortened: as §5

Compound | GI50 [1] | GI50 [2] | GI50 [3] | GI50 [4] | GI50 [5] | GI50 [6] | GI50 at 48 h [7] | RatioGI50 [8] | RatioGI50 [9] | selectivity ratio at 48 h [10] | selectivity ratio at 48 h [11] | selectivity ratio at 48 h [12] | selectivity ratio at 48 h [13] | GI50 [14] | GI50 [15] | RatioGI50 [16] | GI50 [17] | GI50 [18] | RatioGI50 [19]
CO[C@H]1O[C@@](C)([C@H]2CC(C)=C(C)C(=O)O2)[C@H]2CC[C@H]3[C@@H]4[C@@H](O)C=C5[C@@H](O)C=CC(=O)[C@]5(C)[C@H]4CC[C@]123 | 3.1 µM | 3.6 µM | 3.2 µM | 3.3 µM | 3.9 µM | > 10 µM | > 10 µM | 2 - 10 | 2 - 10 | 2 to 10 | 2 to 10 | 2 to 10 | 2 to 10 | 3 µM | 3.3 µM | 1.1 | 3.5 µM | 2.3 µM | 0.7
CC1=C(C)C(=O)O[C@@H]([C@](C)(O)[C@H]2CC[C@H]3[C@@H]4[C@@H](O)C=C5[C@@H](O)C=CC(=O)[C@]5(C)[C@H]4CC[C@]23C)C1 | > 10 µM | 4.8 µM | 5.3 µM | 4.1 µM | > 10 µM | > 10 µM | > 10 µM | 2 - 10 | 2 - 10 | 2 to 10 | 2 to 10 | 2 to 10 | 2 to 10 | 3.4 µM | 3.2 µM | 0.9 | 4.2 µM | 3.2 µM | 0.8
